V1R ag counter = agonists of human V1a receptor, primary screen, counter-screen for OXTR agonist project, fluorescence, CHO-V1R cells; 320,000 tested, 0.25% active; Vasopressin V1a receptor (Homo sapiens), P37288; activation, % at 3 µM; Fluo-8 calcium fluorescence, agonist mode; 0% DMSO, 100% 3 nM vasopressin; AID 2797, 2010;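 active = activation above the mean activation of all tested compounds plus 3 SD, per screening run, cut at about 20% in these data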;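 note: signal is peak over basal fluorescence ratio across a 100 second FLIPR read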
CHRM4 PAM = human M4 muscarinic receptor positive allosteric modulators, primary screen, CHO-K1 cells, Fluo-8 calcium fluorescence | Muscarinic acetylcholine receptor M4 (Homo sapiens), P08173 | CHO-K1 hM4/Gqi5, ACh EC20; 0% = ACh EC20, 100% = maximal ACh | activation, % at 3 µM | 360,000 tested, 0.4% active | AID 624126, 2012;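 active = activation above its plate's cutoff, the mean activation of sample wells plus 3 SD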
Target sequence (P08173 whole entry, looked up): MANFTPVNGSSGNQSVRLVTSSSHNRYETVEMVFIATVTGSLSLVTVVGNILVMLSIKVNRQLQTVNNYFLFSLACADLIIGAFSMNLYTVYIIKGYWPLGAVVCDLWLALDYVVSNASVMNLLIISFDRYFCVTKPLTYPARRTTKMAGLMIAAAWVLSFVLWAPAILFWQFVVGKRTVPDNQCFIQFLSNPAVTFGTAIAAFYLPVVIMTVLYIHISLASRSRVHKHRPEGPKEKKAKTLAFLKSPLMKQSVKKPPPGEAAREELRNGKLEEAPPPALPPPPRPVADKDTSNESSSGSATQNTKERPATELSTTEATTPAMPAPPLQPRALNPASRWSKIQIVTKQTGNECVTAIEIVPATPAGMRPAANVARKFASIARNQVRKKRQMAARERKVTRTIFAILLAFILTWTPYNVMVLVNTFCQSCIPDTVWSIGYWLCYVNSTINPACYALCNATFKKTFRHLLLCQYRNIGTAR
OXTR ag = human OXTR agonists, primary screen, fluorescence, CHO-OTR cells, Fluo-8 calcium. Fluo-8 calcium fluorescence; normalized: DMSO 0%, oxytocin 100%. 320,000 tested, 0.32% active. activation, % at 3 µM. Oxytocin receptor (Homo sapiens), P30559;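 active = activation above the mean of all tested compounds plus 3 SD, cutoff set per screening run, cut at about 20% in these data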;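 note: peak over basal fluorescence ratio from a 100 s FLIPR kinetic read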
OXTR potentiator = human OXTR potentiators, primary screen, fluorescence, CHO-OTR cells, Fluo-8 calcium; Oxytocin receptor (Homo sapiens), P30559; 320,000 tested, 0.061% active; Fluo-8 calcium fluorescence, potentiator mode; 0% = oxytocin EC15, 100% = EC100; activation, % at 3 µM;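 active = activation above that plate's cutoff, the mean activation of tested compounds plus 3 SD, cut at about 6.6% in these data, passing the limit was not always enough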
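Measured by – Fluo-8 calcium dye fluorescence · Test system – human OTR in CHO cells · Dosing – one concentration, 3.0 µM compound · Controls – EC15 oxytocin alone as 0%, 75 nM oxytocin as 100% · Evaluation – normalized max/min fluorescence ratio, % activation · Timing – 6 min pre-incubation, 100 s read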
CHRM4 agonist = human M4 muscarinic receptor agonists, primary screen, CHO-K1 cells, Fluo-8 calcium fluorescence | Muscarinic acetylcholine receptor M4 (Homo sapiens), P08173 | CHO-K1 hM4/Gqi5; vehicle 0%, full acetylcholine response 100% | activation, % at 3 µM | 360,000 tested, 0.14% active;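 active = activation above the run mean over all test wells plus 3 SD, cut at about 32% in these data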;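 note: peak over basal fluorescence ratio per well then scaled between controls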
M4 antag = human M4 muscarinic receptor antagonists, primary screen, CHO cells, Fluo-8 calcium fluorescence; inhibition, % at 3 µM; CHO-hM4 cells, ACh EC80; 360,000 tested, 0.73% active; Muscarinic acetylcholine receptor M4 (Homo sapiens), P08173; AID 624125, 2012;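 active = inhibition above its plate's cutoff, the mean inhibition of sample wells plus 3 SD, cut at about 27% in these data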
Of the large screens only hits and unclear results are named; the others gave an inactive call. An excerpt weighted towards active compounds, which were near 1.5% of everything screened.

CCN(CCO)C(=O)C(c1ccccc1)c1ccccc1	none
COc1ccc(SC[C@H](C)CN2CC[C@H](NC(=O)OCc3ccccc3)CCC2=O)cc1	none
O=C(NCc1ccco1)c1ccc2c(c1)C(=O)N(C1CCCCC1)C2=O	CHRM4 PAM 32
CCOC(=O)c1[nH]c2ccc(Br)cc2c1NC(=O)CCN1CCCC(C)(C)C1	M4 antag 33
CC1(C(=O)NCc2ccccc2)Oc2ccccc2NC1=O (stereo unspecified)	none
O=C(COC(=O)c1ccc(Cl)nc1)NC1CCCCCC1	CHRM4 PAM 26.1
COc1ccc(OCC(=O)N/N=C/c2ccc(N(C)C)cc2)cc1	CHRM4 PAM 21.6
CC(=O)Nc1cccc(-c2ccnc3c2CC(C)(C(=O)Nc2ccc(Cl)cc2)O3)c1 (stereo unspecified)	none (no result: V1R ag counter, OXTR ag, OXTR potentiator)
N#Cc1c(C(F)(F)F)cc(-c2ccco2)nc1SCc1ccccn1	CHRM4 agonist 55.7
CC1(c2ccc(OC(F)F)cc2)NC(=O)N(CC(=O)NC2CCCCC2)C1=O (stereo unspecified)	none
COCC(=O)N1C[C@H]2CON(C)[C@H]2C[C@H]1c1cccc(-c2ccccc2)c1	none (no result: V1R ag counter, OXTR ag, OXTR potentiator)
COc1ccc(C2=NOC(Cn3nc(C(=O)NCC4CC4)cc3-c3ccccc3)C2)cc1 (stereo unspecified)	M4 antag 29
COc1ccc(NS(=O)(=O)c2ccc(NC(=O)c3ccccn3)cc2)cc1	none
CN1C(=O)C(O)(CC(=O)c2ccncc2)c2ccccc21 (stereo unspecified)	CHRM4 PAM 18.7
CCOC(=O)Cn1c(=N)n(CCOc2ccc3ccccc3c2)c2ccccc21	CHRM4 agonist 39
O=C(NC(=S)Nc1ccc(CN2CCCCC2)cc1)c1cccc(OCc2ccccc2)c1	M4 antag 39.0
CCOc1ccc(C(CN2CCOCC2)C(C)=O)cc1OC (stereo unspecified)	none (no result: V1R ag counter, OXTR ag, OXTR potentiator)
C[C@H](CO)N1C[C@H](C)[C@H](CN(C)C(=O)Nc2ccccc2F)OCc2cnnn2CCCC1=O	none (no result: V1R ag counter, OXTR ag, OXTR potentiator)
COc1ccccc1OCCCCN1CCN(C(c2ccccc2)c2ccccc2)CC1	M4 antag 62.9
CCN(CC)S(=O)(=O)c1ccc(C(=O)NCC(c2cccs2)N2CCOCC2)cc1 (stereo unspecified)	M4 antag 39
CCNc1nc(CN2CCCCC2)nc2scc(-c3ccccc3)c12	M4 antag 27
COc1cc2c(cc1OC)CN(C(=O)CCNS(=O)(=O)c1ccc(Br)cc1)CC2	none
COc1cc(OC)c(C2C(C#N)=C(N)Oc3cc(C)n(CCCN4CCOCC4)c(=O)c32)cc1OC (stereo unspecified)	none
O=C(NC1CCCC1)C1C(c2ccc(C(F)(F)F)cc2)=Nc2ccccc2N1C(=O)c1cccc(C(F)(F)F)c1 (stereo unspecified)	M4 antag 35 (no result: V1R ag counter, OXTR ag, OXTR potentiator)
N#Cc1ccc2sn(-c3ccccc3)c(=O)c2c1	none (no result: V1R ag counter, OXTR ag, OXTR potentiator)
OC1(C#CCN2CCCC2)c2ccccc2-c2ccccc21	M4 antag 47
COc1ccc(C(=O)C=Cc2ccc3c(c2)OCO3)cc1OC	none (no result: V1R ag counter, OXTR ag, OXTR potentiator)
CCOC(=O)C1=CCN(S(=O)(=O)c2ccc(Br)cc2)C1c1ccc(C)cc1 (stereo unspecified)	none (no result: V1R ag counter, OXTR ag, OXTR potentiator)
Cc1ccc(S(=O)(=O)N(C)C[C@@H]2OCc3cn(nn3)CCCC(=O)N([C@H](C)CO)C[C@H]2C)cc1	none (no result: V1R ag counter, OXTR ag, OXTR potentiator)
C=CCC[C@@H](Cc1ccc(F)cc1)C(=O)OC[C@H]1CCCN1C(=O)[C@@H](CC=C)CC(=O)N[C@H](CO)Cc1ccccc1	M4 antag 31
O=C(OCCN1CCOCC1)c1ccccc1Cl	none
COc1ccccc1Cc1noc(COc2cccc(C)c2C)n1	CHRM4 PAM 34.1
c1ccc(CN2CCN(C(c3ccccc3)c3ccccc3)CC2)cc1	none
COc1cc2c(cc1OC)CN(C(=O)CNS(=O)(=O)c1ccc(C)c(C)c1)CC2	CHRM4 PAM 29.8
O=[N+]([O-])c1ccc(Sc2cccc[n+]2[O-])c2nonc12	M4 antag 64 (no result: V1R ag counter, OXTR ag, OXTR potentiator)
CC(C)N(C(=O)C1CC(=O)OC12CCCCC2)C(C)C (stereo unspecified)	M4 antag 30
CSCCC(NC(=O)COc1ccccc1)C(=O)N1CCCC(C)C1 (stereo unspecified)	none
CC1(C(=O)NCc2ccc(Cl)c(Cl)c2)Oc2cccnc2NC1=O (stereo unspecified)	V1R ag counter 21.2, OXTR ag 24.6
C[C@@]12CCC[C@@](C)(C(=O)O)C1CC[C@@]13C[C@@H](NCc4ccccc4)[C@@](C)(CCC12)C3 (stereo partly specified)	none
Cc1ccc(-n2c(-c3ccc(Cl)cc3)n[nH]c2=S)c(C)c1	CHRM4 PAM 22.6
CCCNC(=O)C1(C)CCCN(Cc2ccc(-c3ccccn3)cc2)C1 (stereo unspecified)	none (no result: V1R ag counter, OXTR ag, OXTR potentiator)
O=C(CCl)NC(Cc1ccccc1)C(=O)OCC(=O)c1ccc(-c2ccccc2)cc1 (stereo unspecified)	M4 antag 27 (no result: V1R ag counter, OXTR ag, OXTR potentiator)
CCCCSc1nnc([C@@H]2CCCN2C(=O)OC(C)(C)C)o1	none
CCCCN1C(=O)/C(=C/C=C2\SCCN2C)SC1=S	none (no result: V1R ag counter, OXTR ag, OXTR potentiator)
CN1C2CCC1/C(=C/c1cccn1C)C(=O)/C2=C\c1cccn1C	V1R ag counter 44.9, OXTR ag 44.7
COc1ccc(-c2csc(C(O)c3ccc(OC)cc3)n2)cc1 (stereo unspecified)	none (no result: V1R ag counter, OXTR ag, OXTR potentiator)
Nc1cc(=O)[nH]c(SCC(=O)N2N=C(c3ccc4ccccc4c3)CC2c2ccccc2)n1 (stereo unspecified)	M4 antag 36.0
COc1ccc(CNC(=O)CCNC(=O)C2CCN(S(=O)(=O)c3ccc(OC)cc3)CC2)cc1	CHRM4 PAM 19 (no result: V1R ag counter, OXTR ag, OXTR potentiator)
CCC(CO)NCC#Cc1ccccc1 (stereo unspecified)	M4 antag 40.2
CCOC(=O)C1CCN(S(=O)(=O)c2cn(C)c(=O)n(C)c2=O)CC1	M4 antag 32.0
CCOC(=O)C1=C(C)N(CC(C)C)C(=O)C1	CHRM4 PAM 22.2
CCCNc1nc(C)cc(-c2cc(-c3ccccc3)on2)n1	none

Screens from PubChem BioAssay.
